Results: ChEMBL document CHEMBL4028894, “Identification of a New Pyrazolo[1,5-a]quinazoline Ligand Highly Affine to γ-Aminobutyric Type A (GABAA) Receptor Subtype with Anxiolytic-Like and Antihyperalgesic Activity” (J Med Chem, 2017)

Columns and labels:
Mus musculus [1] = assay: Anticonvulsant activity in Swiss albino mouse assessed as protection against subcutaneous pentylenetetrazole-induced seizures at 10 mg/kg, po administered 30 mins followed by pentylenetetrazole challenge measured over 30 mins relative to control; type: functional
Method in brief: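 Male Swiss albino mice (23-30 g), 6 per group. Test drug suspended in 1% carboxymethylcellulose, given orally 30 min before PTZ 90 mg/kg s.c. (saline). Clonic generalized convulsions recorded over 30 min. Result expressed as % protection versus vehicle-treated animals (0% protection).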

Mus musculus [2] = assay: Anxiolytic-like activity in Swiss albino mouse assessed as persistent time in light box at 10 mg/kg, po administered 30 mins prior to testing by light dark box test (131.9 +/- 6.5 secs); type: functional
[3] = Displacement of [3H]Ro15-1788 from GABAA receptor in bovine cerebral cortex membranes after 90 mins by liquid scintillation counting method; type: cell membranes, Bos taurus, Membrane
Method in brief: (§1)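 Bovine cerebral cortex membranes in 50 mM tris-citrate pH 7.4, with displacement of specific [3H]flumazenil binding. Single-point screen at 10 μM gives % inhibition. Where inhibition exceeds 80%, at least six concentrations tested and Ki derived by iterative curve fitting and the Cheng-Prusoff equation. Five experiments, each in triplicate; mean ± SEM.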

Bos taurus = organism: Bos taurus; assay: Displacement of [3H]Ro15-1788 from GABAA receptor in bovine cerebral cortex membranes at 10 uM after 90 mins by liquid scintillation counting method relative to control; type: cell membranes; conditions: Membrane; method in brief: as §1
Mus musculus [4] = assay: Anxiolytic-like activity in Swiss albino mouse assessed as persistent time in light box at 100 mg/kg, ip administered 40 mins prior to testing by light dark box test (131.9 +/- 6.5 secs); type: functional
Rattus norvegicus [5] = assay: Antihyperalgesic activity in Sprague-Dawley rat peripheral mononeuropathy model assessed as ipsilateral paw pressure at 30 mg/kg, po after 30 mins by analgesimeter (41.7 +/- 3.6 g); type: functional
Mus musculus [6] = assay: Anxiolytic-like activity in Swiss albino mouse assessed as persistent time in light box at 1 mg/kg, po administered 30 mins prior to testing by light dark box test (131.9 +/- 6.5 secs); type: functional
Mus musculus [7] = assay: Effect on licking latency time in Swiss albino mouse at 30 mg/kg, po after 30 mins by hot plate test (reference value: 18.8 +/- 1.2 secs); type: ADME, organism-based; conditions: in vivo, 0.5 h
Mus musculus [8] = assay: Effect on spontaneous motility in Swiss albino mouse at 30 mg/kg, po measured over 5 mins by […] test; type: ADME, organism-based; conditions: in vivo
Method in brief: (§2)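 Male Swiss albino mice, 8 per group, hole-board: a 40 cm square with 16 holes. Compound given 30 min before the test. Each mouse explores freely for 5 min. Photobeam counts across quadrants give locomotor activity; photocells in the holes give the number of hole inspections.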

Mus musculus [9] = assay: Amnesic effect in Swiss albino mouse assessed as training session latency time at 30 mg/kg, po administered 30 mins prior to testing by passive-avoidance test (reference value: 14.1 +/- 3.4 secs); type: ADME, organism-based; conditions: in vivo
Mus musculus [10] = assay: Reversal of scopolamine-induced amnesic effect in Swiss albino mouse assessed as training session latency time at 10 mg/kg, po administered 30 mins followed by establishment of training session and immediate addition of scopolamine post session by passive-avoidance test (reference value: 15.9 +/- 3 secs); type: functional
Method in brief: (§3)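 Male Swiss albino mice, 8 per group, step-through passive avoidance. Compound given p.o. in 1% carboxymethylcellulose 30 min before training. Scopolamine 1.5 mg/kg in saline given i.p. immediately after training. Punishment on entering the dark compartment is a fall into 10 °C water. Latencies measured at training and at retention 24 h later (max 120 s).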

Mus musculus [11] = assay: Anticonvulsant activity in Swiss albino mouse assessed as protection against subcutaneous pentylenetetrazole-induced seizures at 30 mg/kg, po administered 30 mins followed by pentylenetetrazole challenge measured over 30 mins relative to control; type: functional
Method in brief: (§4)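 Male Swiss albino mice, 6 per group. Compound given p.o. in 1% carboxymethylcellulose. Pentylenetetrazole 90 mg/kg in saline given s.c. 30 min later. Occurrence of clonic generalized convulsions noted over 30 min. Result expressed as % protection, with the vehicle group taken as 0%.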

Mus musculus [12] = assay: Anticonvulsant activity in Swiss albino mouse assessed as protection against subcutaneous pentylenetetrazole-induced seizures at 100 mg/kg, po administered 30 mins followed by pentylenetetrazole challenge measured over 30 mins relative to control; type: functional; method in brief: as §4
Mus musculus [13] = assay: Effect on explorative activity in Swiss albino mouse at 30 mg/kg, po measured over 5 mins by […] test; type: ADME, organism-based; conditions: in vivo; method in brief: as §2
Mus musculus [14] = assay: Reversal of scopolamine-induced amnesic effect in Swiss albino mouse assessed as retention session latency time at 10 mg/kg, po administered 30 mins followed by establishment of training session and immediate addition of scopolamine post session by passive-avoidance test (reference value: 46.3 +/- 7.5 secs); type: functional; method in brief: as §3
Mus musculus [15] = assay: Antihyperalgesic activity in streptozotocin-induced Swiss albino mouse hyperalgesia model assessed as licking latency time at 30 mg/kg, po after 45 mins by hot plate test (reference value: 10.9 +/- 0.8 secs); type: functional
Rattus norvegicus [16] = assay: Antihyperalgesic activity in Sprague-Dawley rat peripheral mononeuropathy model assessed as ipsilateral paw pressure at 10 mg/kg, po after 30 mins by analgesimeter (41.7 +/- 3.6 g); type: functional
Rattus norvegicus [17] = assay: Antihyperalgesic activity in Sprague-Dawley rat peripheral mononeuropathy model assessed as ipsilateral paw pressure at 30 mg/kg, po after 15 mins by analgesimeter (33.7 +/- 3.2 g); type: functional
Rattus norvegicus [18] = assay: Antihyperalgesic activity in Sprague-Dawley rat peripheral mononeuropathy model assessed as ipsilateral paw pressure at 30 mg/kg, po after 45 mins by analgesimeter (36.9 +/- 3.8 g); type: functional
Mus musculus [19] = assay: Reversal of scopolamine-induced amnesic effect in Swiss albino mouse assessed as retention session latency time at 30 mg/kg, po administered 30 mins followed by establishment of training session and immediate addition of scopolamine post session by passive-avoidance test (reference value: 46.3 +/- 7.5 secs); type: functional; method in brief: as §3
Mus musculus [20] = assay: Reversal of scopolamine-induced amnesic effect in Swiss albino mouse assessed as training session latency time at 30 mg/kg, po administered 30 mins followed by establishment of training session and immediate addition of scopolamine post session by passive-avoidance test (reference value: 15.9 +/- 3 secs); type: functional; method in brief: as §3
Mus musculus [21] = assay: Antihyperalgesic activity in streptozotocin-induced Swiss albino mouse hyperalgesia model assessed as licking latency time at 30 mg/kg, po after 60 mins by hot plate test (reference value: 9.6 +/- 0.9 secs); type: functional
Mus musculus [22] = assay: Antihyperalgesic activity in streptozotocin-induced Swiss albino mouse hyperalgesia model assessed as licking latency time at 30 mg/kg, po after 30 mins by hot plate test (reference value: 10.2 +/- 0.8 secs); type: functional
Rattus norvegicus [23] = assay: Antihyperalgesic activity in Sprague-Dawley rat peripheral mononeuropathy model assessed as ipsilateral paw pressure at 10 mg/kg, po after 15 mins by analgesimeter (33.7 +/- 3.2 g); type: functional
Mus musculus [24] = assay: Amnesic effect in Swiss albino mouse assessed as retention session latency time at 30 mg/kg, po administered 30 mins prior to testing by passive-avoidance test (reference value: 98.4 +/- 8.8 secs); type: ADME, organism-based; conditions: in vivo
Mus musculus [25] = assay: Antihyperalgesic activity in streptozotocin-induced Swiss albino mouse hyperalgesia model assessed as licking latency time at 30 mg/kg, po after 15 mins by hot plate test (reference value: 9.4 +/- 1.1 secs); type: functional
Mus musculus [26] = assay: Anxiolytic-like activity in Swiss albino mouse assessed as persistent time in light box at 30 mg/kg, po administered 30 mins prior to testing by light dark box test (131.9 +/- 6.5 secs); type: functional
NSC = assay: Cytotoxicity against human H9-derived neural stem cells assessed as effect on cell viability at 1 to 1000 nM after 72 hrs by MTS assay; type: cell-based; conditions: 1 µM
Method in brief: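 Neural stem cells derived from H9 were grown on polyornithine/laminin and differentiated for 7 days in serum-free Neurobasal with 2% B-27, 2 mM L-glutamine and 5 μM retinoic acid. Cells then exposed 72 h to 1 nM-1 μM compound. MTS absorbance read at 490, background subtracted, expressed as % of untreated cells. Three independent experiments, each in triplicate.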

Mus musculus [27] = assay: Anxiolytic-like activity in Swiss albino mouse assessed as persistent time in light box at 30 mg/kg, po administered 30 mins prior to testing in presence of GABAA receptor antagonist flumazenil by light dark box test (131.9 +/- 6.5 secs); type: functional
Rattus norvegicus [28] = assay: Effect on pain threshold in contralateral paw in Sprague-Dawley rat peripheral mononeuropathy model at 30 mg/kg, po; type: ADME, organism-based; conditions: in vivo
Mus musculus [29] = assay: Effect on licking latency time in Swiss albino mouse at 30 mg/kg, po after 60 mins by hot plate test (reference value: 17.9 +/- 1.1 secs); type: ADME, organism-based; conditions: in vivo, 1 h
Mus musculus [30] = assay: Effect on licking latency time in Swiss albino mouse at 30 mg/kg, po after 45 mins by hot plate test (reference value: 18 +/- 0.9 secs); type: ADME, organism-based; conditions: in vivo, 0.75 h
Mus musculus [31] = assay: Effect on licking latency time in Swiss albino mouse at 30 mg/kg, po after 15 mins by hot plate test (reference value: 18.3 +/- 1.1 secs); type: ADME, organism-based; conditions: in vivo, 0.25 h
Rattus norvegicus [32] = assay: Antihyperalgesic activity in Sprague-Dawley rat peripheral mononeuropathy model assessed as ipsilateral paw pressure at 10 mg/kg, po after 45 mins by analgesimeter (36.9 +/- 3.8 g); type: functional
Mus musculus [33] = assay: Effect on motor coordination in Swiss albino mouse at 30 mg/kg, po measured over 30 secs at 15 to 60 mins post drug administration by rota rod test; type: ADME, organism-based; conditions: in vivo
Method in brief: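 Male Swiss albino mice, 8 per group. Oral dose in 1% carboxymethylcellulose. Rota rod turning at 16 r.p.m. Falls from the rod counted over 30 s, measured before dosing and every 15 min up to 60 min after.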

CN1C(=O)CN=C(c2ccccc2)c2cc(Cl)ccc21 [DIAZEPAM]
Activity (Mus musculus [1]): 100%
Time (Mus musculus [2]): 165.6 s
Ki [3]: 12.3 nM

COc1ccc2cnc3c(C(=O)OC(C)C)cnn3c2c1
inhibition (Bos taurus): > 80%
Ki [3]: 97.4 nM

COc1ccc2cnc3c(C(=O)OCc4cccs4)cnn3c2c1
inhibition (Bos taurus): > 80%
Ki [3]: 16.7 nM

COc1ccc2cnc3c(C(=O)OCc4ccco4)cnn3c2c1
inhibition (Bos taurus): > 80%
Ki [3]: 15.2 nM

CCOC(=O)c1cnn2c1[nH]c(=O)c1ccc(OC)cc12
inhibition (Bos taurus): 2%

COc1ccc2c(c1)-n1ncc(C(=O)OCc3ccccc3)c1NC2
inhibition (Bos taurus): > 80%
Ki [3]: 34 nM

CCOC(=O)c1cnn2c1ncc1ccccc12
inhibition (Bos taurus): > 80%
Ki [3]: 529 to 835 nM

CCOC(=O)c1cnn2c1NCc1ccc(OC)cc1-2
inhibition (Bos taurus): > 80%
Ki [3]: 376 nM

COc1ccc2cnc3c(C#N)cnn3c2c1
inhibition (Bos taurus): > 80%
Ki [3]: 378 nM

COc1ccccc1COC(=O)c1cnn2c1ncc1ccccc12
inhibition (Bos taurus): > 80%
Ki [3]: 3.16 nM

COc1ccc2cnc3c(C(=O)OCc4ccccc4)cnn3c2c1
inhibition (Bos taurus): > 80%
Ki [3]: 19 nM

CCOC(=O)c1cnn2c1ncc1ccc(OC)cc12
inhibition (Bos taurus): > 80%
Ki [3]: 102 nM

CCOC(=O)c1ncn2c1CN(C)C(=O)c1cc(F)ccc1-2 [FLUMAZENIL]
Time (Mus musculus [4]): 127.5 s

COc1ccc2cnc3c(C(=O)OCc4ccccc4OC)cnn3c2c1
Activity (Rattus norvegicus [5]): 41.7 g
Time (Mus musculus [6]): 133.1 s
Time (Mus musculus [7]): 17.2 s
Activity (Mus musculus [8]): Non-Toxic
Time (Mus musculus [9]): 16.5 s
Time (Mus musculus [10]): 17.5 s
Activity (Mus musculus [11]): 10%
Activity (Mus musculus [12]): 10%
Activity (Mus musculus [13]): Non-Toxic
Time (Mus musculus [14]): 53.1 s
Time (Mus musculus [15]): 13.1 s
Activity (Rattus norvegicus [16]): 41.7 g
Activity (Rattus norvegicus [17]): 52.4 g
Activity (Mus musculus [1]): 0%
Activity (Rattus norvegicus [18]): 35.9 g
Time (Mus musculus [19]): 60.4 s
Time (Mus musculus [20]): 17.52 s
Time (Mus musculus [21]): 11.2 s
Time (Mus musculus [22]): 15.5 s
Activity (Rattus norvegicus [23]): 39.8 g
Time (Mus musculus [24]): 105.6 s
Time (Mus musculus [25]): 16.6 s
Time (Mus musculus [26]): 165.7 s
Activity (NSC): Non-Toxic
Time (Mus musculus [27]): 136.4 s
Activity (Rattus norvegicus [28]): Non-Toxic
Time (Mus musculus [2]): 169.6 s
Time (Mus musculus [29]): 17.5 s
Time (Mus musculus [30]): 18.4 s
Time (Mus musculus [31]): 17.3 s
Activity (Rattus norvegicus [32]): 36.9 g
inhibition (Bos taurus): > 80%
Ki [3]: 0.27 nM
Activity (Mus musculus [33]): Non-Toxic

N#Cc1cnn2c1ncc1ccccc12
inhibition (Bos taurus): 27%

O=C(OCc1cccs1)c1cnn2c1ncc1ccccc12
inhibition (Bos taurus): > 80%
Ki [3]: 13.2 nM

COc1ccc2c(c1)-n1ncc(C(=O)OCc3ccccc3OC)c1NC2
inhibition (Bos taurus): > 80%
Ki [3]: 16 nM

COCCOc1ccc2cnc3c(C#N)cnn3c2c1
inhibition (Bos taurus): 53%

O=C(OCc1ccccc1)c1cnn2c1ncc1ccccc12
inhibition (Bos taurus): > 80%
Ki [3]: 25.9 nM
